Assay [1] relates to LN229 glioma cells. The assay is described as follows: Wound healing migration assay, LN229. As to conditions: LN229, 16 h wound healing, dosage under IC50. The class given is cell-based, human. A digest of the protocol:
(§1)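 Cells plated at 1×10^5 per well in 12-well plates at 37°C, 5% CO2. At 90% confluence the medium was removed and the monolayer scratched with a 200 μL pipette tip, then washed three times. Wound imaged at 0 and 16 h, and migration calculated from the change in wound area, with 0 h DMSO-control area set to 100%.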

In assay [2] the test system is LN229 glioma cells. The assay can be described thus: MTS cell viability assay, LN229. It is filed as cell-based, human. A digest of the protocol: (§2)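 Cells in DMEM with 10% FBS and penicillin/streptomycin at 37°C under 5% CO2, seeded in 96-well plates (LN229 3000, GBM8401 2000 cells per well). Exposed to test compound for 24 h, then incubated 2 h with MTS reagent added to the medium. Absorbance read at 490 nm, and IC50 determined from the viability data.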
(Formazan colour is commonly taken as a measure of viable cells.)

Assay [3] relates to GBM8401 glioma cells. The assay is described as follows: MTS cell viability assay, GBM8401. The class given is cell-based, human. A digest of the protocol:
as §2

For assay [4], the system named is LN229 glioma cells. The assay can be described thus: Colony formation assay, LN229. Conditions: LN229, cultured 2 weeks. It is filed as cell-based, human. A digest of the protocol: (§3)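 Cells seeded at 3000 per well in 6-well plates and grown 2 weeks, with test compound added on day 3. Colonies fixed in methanol and stained with 0.5% crystal violet. Image analysis counted colonies larger than 0.1 mm in diameter. Mean ± s.d., n = 3.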

Assay [5] concerns GBM8401 glioma cells. The assay is described as follows: Wound healing migration assay, GBM8401. It is filed as cell-based, human. As to conditions: GBM8401, 16 h wound healing, dosage under IC50. The method, boiled down: as §1
The subject of assay [6] is GBM8401 glioma cells. The assay can be described thus: Colony formation assay, GBM8401. Conditions: GBM8401, cultured 2 weeks. The class given is cell-based, human. A digest of the protocol:
as §3

Assay [7] has as its system NHA (normal human astrocyte). The assay can be described thus: MTS cell viability assay, NHA. The class given is cell-based.
Assay [8] deals with SVG p12 normal brain cell line. The assay can be described thus: MTS cell viability assay, SVG p12. The class given is cell-based, human.
The subject of assay [9] is GBM8401 glioma cells. The assay can be described thus: BrdU proliferation assay, GBM8401. As to conditions: GBM8401, 48 h; for effect on cell proliferation: single dose. It is filed as cell-based, human.
For assay [10], the system named is LN229 glioma cells. The assay is described as follows: BrdU proliferation assay, LN229. It is filed as cell-based, human. As to conditions: for effect on cell proliferation: LN229, 48 h, single dose.
For assay [11], the system named is LN229 glioma cells. The assay is described as follows: Cell cycle analysis. The class given is cell-based, human. As to conditions: LN229, 48 h, low-dose. A digest of the protocol: (§4)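 Treated 48 h, then fixed in 70% ethanol at 4°C and held overnight at −20°C. Washed twice in cold PBS containing 1% FBS, then stained with PI solution containing Tween 20 and RNase A for 30 min at 37°C in the dark. DNA content read by flow cytometry. Mean ± s.d., n = 3, against control by t test or one-way ANOVA.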

Assay [12] has as its system GBM8401 glioma cells. The assay can be described thus: Cell cycle analysis. The class given is cell-based, human. As to conditions: GBM8401, 48 h, low-dose. A digest of the protocol: as §4
Setting [13] is: Homo sapiens, Glioma cell, 24 h.
Where [14] appears, read: SVG p12, MTS assay, 24 h treatment.

For the compound `COc1cc(/C=C/C(=O)CC(=O)/C=C/c2ccc(O)c(OC)c2)ccc1O` [Curcumin], the effect on migration result in assay [1] and in [5] was “dose-dependently inhibited the migration” throughout. The IC50 in assay [2] (Homo sapiens, LN-229, 24 h) amounted to 5.85 µM; in assay [3] (setting [13]), 6.31 µM; in assay [7] (Homo sapiens, Astrocyte, 24 h), 22.2 µM; in assay [8] (Homo sapiens, SVGp12, 24 h), 4.19 µM. Also, the “effect on colony formation” value in [4] and in [6] was “inhibited colony formation” each time. In addition, the “effect on cell proliferation” value in [9] and in assay [10] was “suppressed cell proliferation” in each case.
As for `O=C(/C=C/c1ccc(O)cc1)CC(=O)/C=C/c1ccc(O)cc1` [Bisdemethoxycurcumin], the effect on migration result in assay [1] and in assay [5] was “had no effect on the migration” in each case. Moreover, the IC50 in assay [2] (Homo sapiens, LN-229, 24 h) was 26.8 µM; in [3] (setting [13]), 32.4 µM; in [7] (NHA, MTS assay, 24 h treatment), 31.9 µM; in assay [8] (Homo sapiens, SVGp12, 24 h, SVG p12, MTS assay, 24 h treatment), 30 µM; in [8] (setting [14]) it was 29.2 µM. Moreover, the “effect on cell viability” value in assay [2] (LN229, low-dose) was “slightly increased cell viability”; in [3] (GBM8401, low-dose), “slightly increased cell viability”. Further, the “effect on S phase” value in assay [11] and in assay [12] was “increased S phase not significantly” each time. Besides, the “effect on colony formation” value in assay [4] and in assay [6] was “dose dependently increased colony formation” each time. Besides, the “dose effect on cell proliferation (BrdU M1)” value in [9] is reported as “dose-dependently increased M1”; in assay [10] (LN229 (printed LN299), 48 h), “dose-dependently increased M1”. Also, the “effect on cell proliferation” value in [9] and in [10] was “significantly increased the cell proliferation” in each case.
On to Demethoxycurcumin, for which the effect on migration result in [1] and in assay [5] was “had no effect on the migration” each time. Also, the IC50 was determined as 24.5 µM in assay [2] (LN229, MTS assay, 24 h treatment); 17.7 µM in assay [3] (GBM8401, MTS assay, 24 h treatment); 11.3 µM in assay [7] (NHA, MTS assay, 24 h treatment); 30 µM in [8] (setting [14]). Moreover, the “effect on colony formation” value in assay [4] is listed as “suppressed colony formation in LN229 cells only in high-dose manner”; in [6] it was “not in GBM8401 cells”. For the same compound, the “effect on cell proliferation” value in [9] is “reduce”; in assay [10], “promoted cell proliferation”.

As a reminder, the IC50 is the concentration that inhibits the measured activity by half. Lower therefore signals inhibition by little substance.

The values are drawn from article PMC8349541 (OncoTargets and therapy, 2021).
